# ChEMBL document CHEMBL4402570, “Discovery and Optimization of Novel Pyrazolopyrimidines as Potent and Orally Bioavailable Allosteric HIV-1 Integrase Inhibitors” (J Med Chem, 2020)
# How the values were obtained:
# [1] = tested on: Human immunodeficiency virus 1; test: Antiviral activity against HIV1 NL4-3 infected in human MT2 cells measured after 3 to 4 days by luciferase reporter gene assay; format: functional, organism-based
# [2] = tested on: Human immunodeficiency virus 1; test: Antiviral activity against HIV1 NL4-3 harboring G140S/Q148H mutant infected in human MT2 cells measured after 3 to 4 days by luciferase reporter gene assay; format: functional, organism-based; conditions: Human immunodeficiency virus 1, NL4-3, MT2
# Procedure, shortened: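 MT-2 cells (RPMI 1640, 10% heat-inactivated FBS, 10 mM HEPES pH 7.55, 2 mM L-glutamine, penicillin/streptomycin) infected with titered NL4-3 Renilla luciferase reporter virus (luciferase replacing nef) carrying integrase G140S/Q148H, with serial compound dilutions from 10 mM DMSO stock, final DMSO 1%; luciferase read after 3–4 days; EC50 from median effect equation; n ≥ 2, some n = 1.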
# [3] = target: Human immunodeficiency virus type 1 integrase (Human immunodeficiency virus 1, UniProt Q7ZJM1); test: Allosteric inhibition of [3H]-2-tert-butoxy-2-[2-methyl-4-(p-tolyl)-3-quinolyl]acetic acid binding to HIV1 integrase measured after 1 hr under dark condition by microbeta plate reader method
# Procedure, shortened: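 Scintillation proximity displacement of tritiated LEDGF-site inhibitor from purified HIV-1 integrase (13 μM) premixed 1 h with PVT SPA beads (2 mg/mL); […]. Buffer 26 mM MOPS pH 7.0, 11 mM DTT, 100 mM NaCl, 20 mM MgCl2, 0.05% NP-40, 5% PEG-8000. Compounds 100 μM to 0.0512 nM, ten 5-fold dilutions. 1 h rocking, RT, dark; read after overnight; Ki derived.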
# [4] = Stability of the compound in human liver microsomes assessed as parent compound remaining at 0.5 uM measured after 10 mins in presence of NADPH by LC-MS/MS analysis; format: ADME, Microsome; conditions: read-out: Stability
# Procedure, shortened: (§1)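 CYP-mediated turnover: 0.5 μM compound with human or rat liver microsomes (1 mg/mL) in 100 mM sodium phosphate pH 7.4, 6.6 mM MgCl2, 37 °C; started with NADPH, DMSO 0.014%. Samples quenched at 0 and 10 min; parent remaining by LC-MS/MS; duplicate.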
# [5] = Permeability of the compound in pH 7.4 buffer at 100 uM measured after 4 hrs by sandwich-PAMPA; format: ADME; conditions: read-out: permeability
# Procedure, shortened: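 Parallel artificial membrane permeability: compound at 100 μM in donor buffer pH 7.4, permeating to acceptor through artificial membrane over 4 h; donor, acceptor and t0 solutions read by UV plate reader; triplicate.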
# [6] = Stability of the compound in rat liver microsomes assessed as parent compound remaining at 0.5 uM measured after 10 mins in presence of NADPH by LC-MS/MS analysis; format: ADME, Microsome; conditions: read-out: Stability; procedure, shortened: as §1
# [7] = Cytotoxicity against human MT2 cells measured after 4 days by XTT assay; format: cell-based
# Procedure, shortened: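 MT-2 cell viability measured by XTT after 4 days of compound exposure, run in parallel with the antiviral assay; CC50 from n ≥ 2 determinations.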
# [8] = Human immunodeficiency virus 1, NL4-3, MT2
# Sequence of Human immunodeficiency virus type 1 integrase (Q7ZJM1 whole entry): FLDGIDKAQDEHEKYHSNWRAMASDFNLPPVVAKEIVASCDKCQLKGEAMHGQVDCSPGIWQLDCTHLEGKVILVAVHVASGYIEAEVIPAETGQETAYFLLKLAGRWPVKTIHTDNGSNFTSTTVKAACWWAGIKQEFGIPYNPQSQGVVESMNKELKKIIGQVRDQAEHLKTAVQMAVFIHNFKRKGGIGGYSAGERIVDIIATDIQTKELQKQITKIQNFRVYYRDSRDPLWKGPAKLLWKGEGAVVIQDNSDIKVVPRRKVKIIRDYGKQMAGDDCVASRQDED
Structure (SMILES),"EC50 [1, 8]",Ki [3],further results
Cc1nnc(C(=O)NC(C)(C)c2nc(C(=O)NCc3ccc(F)cc3)c(O)c(=O)n2C)o1 [RALTEGRAVIR],0.002 µM,–,EC50 [2]: 2.42 µM
Cc1nc2cc(-c3ccccc3)nn2c(-c2cc(F)c3c(c2C)CCCO3)c1C(OC(C)(C)C)C(=O)O (stereo in doubt; 15),–,3.4 µM,EC50 [1]: > 40 µM
Cc1nc2cc(-c3ccccc3)nn2c(N2CCC(C)(C)CC2)c1C(OC(C)(C)C)C(=O)O (configuration not stated),0.55 µM,0.06 µM,"remaining at 10 min, 0.5 µM [4]: 100%; Papp at 4 h, 100 µM [5]: 70.3 ×10⁻⁶ cm/s"
Cc1nc2cc(-c3ccccc3)nn2c(-c2cc(F)c3c(c2C)CCCO3)c1[C@H](OC(C)(C)C)C(=O)O,0.11 µM,0.09 µM,EC50 [2]: 0.09 µM
Cc1ccc(-c2c(C(OC(C)(C)C)C(=O)O)c(C)nc3ccnn23)cc1 (configuration not stated),4.5 µM,2 µM,–
Cc1nc2cc(-c3ccccc3)nn2c(-c2ccc3c(c2)CCCO3)c1C(OC(C)(C)C)C(=O)O (configuration not stated),0.49 µM,0.04 µM,–
Cc1nc2cc(-c3cccc(Oc4ccccc4)c3)nn2c(-c2cc(F)c3c(c2C)CCCO3)c1C(OC(C)(C)C)C(=O)O (configuration not stated),0.06 µM,–,"remaining at 10 min, 0.5 µM [4]: 100%; remaining at 10 min, 0.5 µM [6]: 97%; Papp at 4 h, 100 µM [5]: 47.2 ×10⁻⁶ cm/s"
Cc1ccc(-c2c(C(OC(C)(C)C)C(N)=O)c(C)nc3cc(-c4ccccc4)nn23)cc1 (configuration not stated),18 µM,–,–
Cc1nc2cc(-c3ccc(OCc4ccccc4)cc3)nn2c(-c2cc(F)c3c(c2C)CCCO3)c1C(OC(C)(C)C)C(=O)O (configuration not stated),0.06 µM,–,"remaining at 10 min, 0.5 µM [4]: 84%; remaining at 10 min, 0.5 µM [6]: 79%; Papp at 4 h, 100 µM [5]: 31.3 ×10⁻⁶ cm/s"
Cc1ccccc1-c1c(C(OC(C)(C)C)C(=O)O)c(C)nc2cc(-c3ccccc3)nn12 (configuration not stated),21 µM,3.4 µM,–
Cc1ccc(-c2c(C(O)C(=O)O)c(C)nc3cc(-c4ccccc4)nn23)cc1 (configuration not stated),> 40 µM,–,–

# Now from value to molecule, other results behind:
"EC50 [1, 8]",Structure (SMILES),Ki [3],further results
13 µM,Cc1nc2cc(-c3ccccc3)nn2c(-c2cc(F)c3c(c2C)CCCO3)c1[C@@H](OC(C)(C)C)C(=O)O,> 53 µM,–
1.7 µM,COc1ccc(-c2c(C(OC(C)(C)C)C(=O)O)c(C)nc3cc(-c4ccccc4)nn23)cc1 (configuration not stated),0.31 µM,–
0.02 µM,Cc1nc2cc(-c3cccc(OCc4ccccc4)c3)nn2c(-c2cc(F)c3c(c2C)CCCO3)c1C(OC(C)(C)C)C(=O)O (configuration not stated),–,"remaining at 10 min, 0.5 µM [4]: 72%; remaining at 10 min, 0.5 µM [6]: 83%; Papp at 4 h, 100 µM [5]: 57 ×10⁻⁶ cm/s"
2.3 µM,Cc1nc2cc(-c3ccccc3)nn2c(N2CCCCCC2)c1C(OC(C)(C)C)C(=O)O (configuration not stated),0.43 µM,–
> 40 µM,Cc1nc2cc(-c3ccccc3)nn2c(-c2ccccc2)c1C(OC(C)(C)C)C(=O)O (configuration not stated),3.7 µM,–
16 µM,CC(C)(C)OC(C(=O)O)c1ccccc1-c1ccccc1 (configuration not stated),67 µM,CC50 at 96 h [7]: 127 µM
